According to ChEMBL document CHEMBL3792366, “Role of disulfide linkage in action of bis(dialkylaminethiocarbonyl)disulfides as potent double-Edged microbicidal spermicide: Design, synthesis and biology” (Eur J Med Chem, 2016):
Converted amounts (≈) assume the structure as drawn.

Legend:
Candida albicans = assay: Antifungal activity against Candida albicans after 48 hrs by broth microdilution method; type: functional
Method in brief: (§1)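 NCCLS broth microdilution in RPMI 1640 buffered with MOPS; starting inoculum 1–5 × 10^3 CFU/mL; plates incubated at 35 °C; MIC read after 48 h.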

[1] = tested on: Trichophyton mentagrophytes; assay: Antifungal activity against Trichophyton mentagrophytes after 48 hrs by broth microdilution method; type: functional; method in brief: as §1
Candida parapsilosis = assay: Antifungal activity against Candida parapsilosis ATCC 22019 after 48 hrs by broth microdilution method; type: functional; details: Lodderomyces parapsilosis, ATCC 22019, 48 h; method in brief: as §1
[2] = Spermicidal activity in human sperms assessed as motility measured within 30 secs by phase contrast microscopy; type: functional, Sperm
Method in brief: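 Liquefied human semen (0.05 mL) was added to 0.25 mL test solution and vortexed 10 s at low speed. Motile sperm were scored visually under phase contrast in five fields within 30 s; assays in triplicate; MEC = minimum effective concentration.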

Trichomonas vaginalis [3] = assay: Antitrichomonas activity against metronidazole-resistant trophozoite stage of Trichomonas vaginalis ATCC 50143 assessed as cell viability under anaerobic condition after 48 hrs by trypan blue exclusion assay; type: functional; details: ATCC 50143, 48 h
Method in brief: (§2)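 Log-phase T. vaginalis grown in TYM with 10% FCS, vitamin mix and penicillin/streptomycin at 37 °C. Compounds were made as 100 µg/mL DMSO stocks and serially diluted in TYM down to 0.1 µg/mL; DMSO/TYM served as vehicle. Parasites were incubated anaerobically at 37 °C, and viability was checked by trypan blue exclusion from 3 to 48 h. MIC = lowest concentration killing all cells by 48 h; each test was repeated three times.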

Sporothrix schenckii = assay: Antifungal activity against Sporothrix schenckii after 48 hrs by broth microdilution method; type: functional; method in brief: as §1
Trichomonas vaginalis [4] = assay: Potency index, ratio of metronidazole MIC to compound MIC for metronidazole-resistant trophozoite stage of Trichomonas vaginalis ATCC 50143; type: functional
Cryptococcus neoformans = assay: Antifungal activity against Cryptococcus neoformans after 48 hrs by broth microdilution method; type: functional; method in brief: as §1
Trichomonas vaginalis [5] = assay: Antitrichomonas activity against trophozoite stage of Trichomonas vaginalis clinical isolate assessed as cell viability under anaerobic condition after 48 hrs by trypan blue exclusion assay; type: functional; method in brief: as §2

| SMILES | MIC (Candida albicans) | MIC [1] | MIC (Candida parapsilosis) | MEC [2] | MIC (Trichomonas vaginalis [3]) | MIC (Sporothrix schenckii) | Ratio (Trichomonas vaginalis [4]) | MIC (Cryptococcus neoformans) | MIC (Trichomonas vaginalis [5]) |
| --- | --- | --- | --- | --- | --- | --- | --- | --- | --- |
| S=C(SSC(=S)N1CCOCC1)N1CCOCC1 | 76.9 µM (≈ 25 µg/mL) | 38.4 µM (≈ 12.5 µg/mL) | 76.9 µM (≈ 25 µg/mL) | 0.1% | 9.6 µM (≈ 3.12 µg/mL) | 76.9 µM (≈ 25 µg/mL) | 16 | 38.4 µM (≈ 12.5 µg/mL) | 9.6 µM (≈ 3.12 µg/mL) |
| CS(=O)(=O)N1CCN(C(=S)SSC(=S)N2CCN(S(C)(=O)=O)CC2)CC1 | 104 µM (≈ 49.8 µg/mL) | 52.1 µM (≈ 24.9 µg/mL) | > 104 µM | 1% | > 208 µM | > 104 µM | – | > 104 µM | > 208 µM |
| S=C(SSC(=S)N1CCCCC1)N1CCCCC1 [BIS(PIPERIDINYLTHIOCARBONYL)DISULFIDE] | 9.7 µM (≈ 3.11 µg/mL) | 19.4 µM (≈ 6.22 µg/mL) | 38.9 µM (≈ 12.5 µg/mL) | 1% | 155 µM (≈ 49.7 µg/mL) | 38.9 µM (≈ 12.5 µg/mL) | – | 2.4 µM (≈ 0.769 µg/mL) | 155 µM (≈ 49.7 µg/mL) |
| CN1CCN(C(=S)SCSC(=S)N2CCN(C)CC2)CC1 | – | – | – | 0.5% | – | – | – | – | – |
| S=C(SSC(=S)N1CCCCCC1)N1CCCCCC1 | 8.9 µM (≈ 3.1 µg/mL) | 17.9 µM (≈ 6.24 µg/mL) | 143 µM (≈ 49.9 µg/mL) | >1% | 35.8 µM (≈ 12.5 µg/mL) | 17.9 µM (≈ 6.24 µg/mL) | 4 | 4.4 µM (≈ 1.53 µg/mL) | 286 µM (≈ 99.7 µg/mL) |
| O=[N+]([O-])c1ccc(N2CCN(C(=S)SSC(=S)N3CCN(c4ccc([N+](=O)[O-])cc4C(F)(F)F)CC3)CC2)c(C(F)(F)F)c1 | 35.6 µM (≈ 24.9 µg/mL) | 71.3 µM (≈ 50 µg/mL) | > 71.3 µM | 0.1% | > 142 µM | > 71.3 µM | – | > 71.3 µM | > 142 µM |
| S=C(SSC(=S)N1CCN(c2ccccn2)CC1)N1CCN(c2ccccn2)CC1 | > 104 µM | 52.4 µM (≈ 25 µg/mL) | > 104 µM | 1% | > 209 µM | 104 µM (≈ 49.6 µg/mL) | – | 104 µM (≈ 49.6 µg/mL) | > 209 µM |
| CN1CCN(C(=S)SCCCSC(=S)N2CCN(C)CC2)CC1 | – | – | – | 0.5% | – | – | – | – | – |
| OC(Cn1cncn1)(Cn1cncn1)c1ccc(F)cc1F [FLUCONAZOLE] | 0.39 µM (≈ 0.119 µg/mL) | 0.39 µM (≈ 0.119 µg/mL) | 0.39 µM (≈ 0.119 µg/mL) | – | – | 0.39 µM (≈ 0.119 µg/mL) | – | 0.19 µM (≈ 0.0582 µg/mL) | – |
| CN1CCN(C(=S)SCCSC(=S)N2CCN(C)CC2)CC1 | – | – | – | 0.5% | – | – | – | – | – |
| C=CCN1CCN(C(=S)SCCC)CC1 | – | – | – | >1% | – | – | – | – | – |
| S=C(SSC(=S)N1CCN(C23CC4CC(CC(C4)C2)C3)CC1)N1CCN(C23CC4CC(CC(C4)C2)C3)CC1 | 84.6 µM (≈ 50 µg/mL) | 84.6 µM (≈ 50 µg/mL) | 84.6 µM (≈ 50 µg/mL) | 1% | > 169 µM | 84.6 µM (≈ 50 µg/mL) | – | 84.6 µM (≈ 50 µg/mL) | > 169 µM |
| Fc1ccc(N2CCN(C(=S)SSC(=S)N3CCN(c4ccc(F)cc4)CC3)CC2)cc1 | 97.8 µM (≈ 49.9 µg/mL) | 97.8 µM (≈ 49.9 µg/mL) | > 97.8 µM | >1% | > 195 µM | 97.8 µM (≈ 49.9 µg/mL) | – | > 97.8 µM | > 195 µM |
| Cc1ccc(S(=O)(=O)N2CCN(C(=S)SSC(=S)N3CCN(S(=O)(=O)c4ccc(C)cc4)CC3)CC2)cc1 | > 76.5 µM | 76.5 µM (≈ 48.3 µg/mL) | > 76.5 µM | >1% | > 153 µM | 76.5 µM (≈ 48.3 µg/mL) | – | > 76.5 µM | > 153 µM |
| N#CCCCN1CCN(C(=S)SCCCSC(=S)N2CCN(CCCC#N)CC2)CC1 | – | – | – | 0.5% | – | – | – | – | – |
| CCCCSC(=S)N1CCN(C(=S)SSC(=S)N2CCN(C(=S)SCCCC)CC2)CC1 | > 85.1 µM | 42.5 µM (≈ 24.9 µg/mL) | 42.5 µM (≈ 24.9 µg/mL) | >1% | > 170 µM | 85.1 µM (≈ 50 µg/mL) | – | 85.1 µM (≈ 50 µg/mL) | > 170 µM |
| CCCCCCCCCCCCCCCCN1CCN(C(=S)SSC(=S)N2CCN(CCCCCCCCCCCCCCCC)CC2)CC1 | 64.8 µM (≈ 50 µg/mL) | 16.2 µM (≈ 12.5 µg/mL) | > 64.8 µM | 1% | > 129 µM | 16.2 µM (≈ 12.5 µg/mL) | – | 64.8 µM (≈ 50 µg/mL) | > 129 µM |
| C=CCN1CCN(C(=S)SCCCSC(=S)N2CCN(CC=C)CC2)CC1 | – | – | – | 0.5% | – | – | – | – | – |
| CCCCN1CCN(C(=S)SCCCSC(=S)N2CCN(CCCC)CC2)CC1 | – | – | – | 0.5% | – | – | – | – | – |
| S=C(SSC(=S)N1CCN(c2ncccn2)CC1)N1CCN(c2ncccn2)CC1 | > 104 µM | 104 µM (≈ 49.8 µg/mL) | > 104 µM | 1% | > 208 µM | 104 µM (≈ 49.8 µg/mL) | – | 104 µM (≈ 49.8 µg/mL) | 104 µM (≈ 49.8 µg/mL) |
| CCCCCCSC(=S)N1CCN(CCCC#N)CC1 | – | – | – | >1% | – | – | – | – | – |
| C=CCN1CCN(C(=S)SCCCCCC)CC1 | – | – | – | >1% | – | – | – | – | – |
